Only some compounds are listed: those with a hit (about 2.1% of all), similar ones and a draw of the others.
PABP polyA inh: blocks human PABP binding to poly(A) RNA; inhibition, % at 35 µM; actives 1% (n = 290,000); fluorescence polarization; P11940;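 note: calls also rest on retests at 20 µM and on dose response follow-up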
Target sequence (P11940 whole entry, looked up): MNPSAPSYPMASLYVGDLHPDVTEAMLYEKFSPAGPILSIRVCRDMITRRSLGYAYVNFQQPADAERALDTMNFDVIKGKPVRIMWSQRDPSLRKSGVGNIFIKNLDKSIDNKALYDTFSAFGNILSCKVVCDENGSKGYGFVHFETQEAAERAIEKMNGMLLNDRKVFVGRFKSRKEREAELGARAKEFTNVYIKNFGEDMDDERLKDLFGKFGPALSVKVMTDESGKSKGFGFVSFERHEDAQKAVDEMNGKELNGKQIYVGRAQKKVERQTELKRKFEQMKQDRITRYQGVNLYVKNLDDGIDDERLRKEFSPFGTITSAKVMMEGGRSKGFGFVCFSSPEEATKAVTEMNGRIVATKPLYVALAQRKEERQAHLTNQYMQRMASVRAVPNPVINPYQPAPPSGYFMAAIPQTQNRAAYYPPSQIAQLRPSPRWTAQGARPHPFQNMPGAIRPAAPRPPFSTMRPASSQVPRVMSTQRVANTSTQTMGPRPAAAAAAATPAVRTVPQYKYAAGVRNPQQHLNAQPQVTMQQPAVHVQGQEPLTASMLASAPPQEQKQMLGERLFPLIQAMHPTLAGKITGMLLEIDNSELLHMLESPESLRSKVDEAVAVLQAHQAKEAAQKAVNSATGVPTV
eIF4H inh: inhibitors of RNA binding by human eIF4H; Q15056; eIF4H fluorescence polarization binding assay; inhibition, % at 35 µM; actives 0.94% (n = 290,000);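 note: calls also rest on retests at 20 µM and on dose response follow-up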
EBNA-1 inh: blocks EBNA-1 binding to DNA; AID 1950; actives 0.34% (n = 300,000); inhibition, % at 14.8 µM; EBNA-1 DNA binding, fluorescence polarization; in the data active = inhibition above about 28%
ZTA counter: blocks Epstein-Barr virus ZTA, an EBNA-1 counter-screen; ZTA-DNA binding, fluorescence polarization; inhibition, % at 11 µM; actives 0.15% (n = 320,000); in the data active = inhibition above about 33%
MLLE-PAM2 inh: inhibitors of microRNA-mediated deadenylation, human PABP1 MLLE binding | P11940 | GST-MLLE / FITC-PAM2 fluorescence polarization | inhibition, % at 20 µM | actives 0.36% (n = 360,000); in the data active = inhibition above about 35%, passing the limit was not always enough;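 note: plate controls were DMSO wells with GST-MLLE for no effect and wells lacking GST-MLLE protein for full effect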
NS3 helicase inh: HCV NS3 helicase inhibition | NS3 helicase DNA unwinding, Cy5 molecular beacon fluorescence | inhibition, % at 10.9 µM | actives 0.56% (n = 290,000);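 active = inhibition above the mean of all tested compounds plus 3 SD, set per campaign, cut at about 35% in these data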;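 note: 0% = DMSO wells and 100% = thioflavine S control wells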
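Measured by: Cy5 fluorescence, 0 and 60 min reads / Assay system: NS3 helicase fragment of HCV / Control set: low DMSO, high thioflavine S at 110 µM / Times: 1 h reaction at 25 °C, ATP-initiated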
Starred values were filed as active, the others as inactive; ? = inconclusive; . = no result given; + = active, no number. Unless noted, the rule behind the calls is not given here.

SMILES	PABP polyA inh	eIF4H inh	EBNA-1 inh	ZTA counter	MLLE-PAM2 inh	NS3 helicase inh
COC(=O)C(C(=O)OC)=C(/C=C/C=C/N(C)C)N(C)C	91.1*	100.8*	-0.4	-10.6	21.8	10.9
COc1ccc2c3c(cccc13)N(C)N=C2C	?	100.1*	-2.2	7.3	94.6*	11.3
C[C@@H]1CN([C@@H](C)CO)C(=O)c2cc(C#Cc3ccccc3)cnc2O[C@@H]1CN(C)Cc1ccccn1	.	.	.	.	3.6	.
Cc1cc(C)n(CC(=O)N2N=C(C(F)F)CC2(O)C(F)F)n1 (stereo not given)	19.8	-1.6	-0.7	2.9	-1.0	0.5
COCCn1c(SCC(=O)NC2CCCCC2)nc2c(c1=O)SCC2	-2.5	10.0	-4.2	-24.3	11.1	-4.1
O=C(CN1CCN(c2ccc(F)cc2)CC1)Nc1nccs1	6.1	8.1	2.6	-6.2	10.0	-2.1
O=C(NC(=S)N1CCN(Cc2ccc3c(c2)OCO3)CC1)c1cccc(Br)c1	58.0*	+	2.3	-1.2	8.5	-13.5
O=C(O)c1ccc(/C=N/NC(=O)c2ccc3c(c2)OCCO3)cc1	3.6	-7.2	-3.5	-11.5	3.6	9.7
Nc1c(C=C2C=CC(=O)C=C2)c(=O)nc2sc(CC(=O)N3CCCCC3)nn12	.	.	3.6	-0.2	-2.0	15.9
Nc1nnc(SCC(=O)Nc2cccc(S(N)(=O)=O)c2)s1	0.1	-3.9	8.6	12.0	-18.5	-7.0
O=C(Nc1nccs1)c1cc(-c2ccco2)nc2ccccc12	+	58.0	-3.3	9.3	-4.4	17.7
O=C(NN1C(=O)c2ccccc2C1=O)c1ccc2c(c1)C(=O)N(CC1CCCO1)C2=O (stereo not given)	8.3	6.2	-7.6	-17.0	-10.6	-3.9
CCOc1ncccc1C(=O)Nc1ccc(Cl)c(S(=O)(=O)N2CCCC2)c1	5.1	1.6	-1.8	-11.9	-0.8	0.8
Cn1c2ccccc2c2cc(/C=N/NC(=O)c3cc(O)cc(O)c3)ccc21	65.2*	94.8*	1.6	4.7	7.9	23.2
COC(=O)c1cc(NC(=O)c2ccccc2)c(=O)oc1C/C=N\OCc1ccc(Cl)cc1Cl	87.1*	72.1*	2.6	7.1	-34.6	9.5
CC(=O)c1c(NC(=O)c2ccccc2)[nH]c(-c2ccccc2)nc1=S	-4.8	0.2	-16.3	6.8	38.5*	-4.2
CCCC(=O)OCCNc1cc(SCc2ccco2)c2nonc2c1[N+](=O)[O-]	+	79.7*	-12.0	-15.7	31.4	27.2
O=C(NC1CCCCCC1)C(=S)NCCc1ccccc1	-5.1	-9.4	2.3	-16.4	44.0*	0.1
O=C1C=CC(=O)c2c(O)c(N3CCN(CCOCCO)CC3)c(Br)c(O)c21	.	.	.	.	93.9*	.
O=C(O)c1ccc(COc2ccccc2C=C2C(=O)c3ccccc3C2=O)cc1	56.2*	0.2	0.1	6.7	13.2	21.1
Cc1ccc(S(=O)(=O)/C(C#N)=C/c2c(N3CCN(Cc4ccccc4)CC3)nc3ccccn3c2=O)cc1	43.1*	?	-1.6	-3.6	13.3	-32.0
CCOc1cc(C2C3=C(CCCC3=O)NC3=C2C(=O)CCC3)cc(Cl)c1O	-3.5	2.1	5.6	2.4	17.5	.
C=CCOc1ccc(CN(C)Cc2nc3cc(C(F)(F)F)ccc3c(=O)[nH]2)cc1	1.5	-8.6	0.8	1.2	-15.6	2.1
O=C(CCS(=O)(=O)c1ccc(Br)cc1)Nc1ccccn1	10.5	26.6	-15.8	-4.7	7.0	10.2
C=CCc1cccc2cc(C(=O)Nc3ccc(F)cc3)c(=O)oc12	-1.1	-3.0	5.4	1.9	10.8	-0.9
SMILES	PABP polyA inh	eIF4H inh	EBNA-1 inh	ZTA counter	MLLE-PAM2 inh	NS3 helicase inh
CCN1C(=NCCc2cccs2)N[C@@H](c2cccs2)C(C(=O)OC)=C1C	55.8*	0.2	-0.7	-6.0	-116.8	-49.1
CN(C)C(=O)c1cccc(COc2ccc(N3C(N)=NC(N)=NC3(C)C)cc2Cl)c1	.	.	.	.	-4.8	.
O=C(OCC(=O)C12CC3CC(CC(C3)C1)C2)c1ccc(O)cc1	.	.	.	.	3.6	.
COc1ccc(C2C(C(C)=O)=C(O)C(=O)N2CCCn2ccnc2)cc1OC (stereo not given)	1.8	-6.9	0.5	8.1	7.9	.
COc1ccc(OCC(=O)NC(=S)Nc2ccc(S(=O)(=O)Nc3cc(OC)nc(OC)n3)cc2)cc1	3.1	-3.7	11.1	19.5	48.6*	-3.4
Cc1ccc(C)c(NC(=O)COC(=O)c2ccc3c(c2)OCO3)c1	71.0*	14.0*	5.3	4.7	3.8	9.5
Cc1ccc(-c2nc(SCC(=O)N(C)c3c(N)n(Cc4ccccc4)c(=O)[nH]c3=O)n[nH]2)cc1	52.4*	105.9*	1.9	-1.3	-9.5	5.4
CC(C)(CO)Nc1ncnc2onc(-c3ccc(F)cc3)c12	74.1*	91.6*	3.9	-6.1	4.8	-8.0
CCCCOP(=O)(OCCCC)C(Nc1ccccc1)c1ccc2c(c1)OCO2 (stereo not given)	80.4*	+	8.8	6.8	4.2	-8.0
CN1C(=O)N(C)C2(c3ccccc3)Nn3c(s/c(=C/c4ccccc4F)c3=O)=NC12c1ccccc1 (stereo not given)	-1.8	-2.5	4.0	15.4	.	-8.2
CCOc1ccccc1-n1nnnc1SCC(=O)NC(=O)NCc1ccco1	23.1*	60.7*	-8.4	-14.9	-70.8	20.3
COC(=O)c1nn(-c2ccc(OC)cc2)c(=O)cc1NN	67.1	+	-2.8	-7.0	-10.9	1.0
COC(=O)CCCC1=CC2=C(c3ccccc3)C(=O)C(C)(OC(=O)C3CCCC3)C(=O)C2=CN1CCN1CCOCC1 (stereo not given)	16.5	14.2	8.4	26.6	40.4*	.
Cc1cc(C(F)(F)F)c2c(N)c(C(=O)Nc3cc(C)on3)sc2n1	54.9*	59.0*	0.3	-8.8	23.6	0.8
CC1(OC(=O)CCc2ccccc2)C(=O)C=C2C=C(c3ccc(C#N)cc3)N(C3CCCCC3)C=C2C1=O (stereo not given)	37.3*	52.0	3.4	-12.2	6.5	.
CCOc1ccc(C(Nc2ccc(C)cc2)P2(=O)OCCCO2)cc1 (stereo not given)	-8.4	4.3	-7.7	-7.4	3.5	-3.8
c1cc2c3c(cccc3c1)NC(c1ccc3c(c1)OCO3)N2	26.2	23.0	3.1	-4.7	-5.6	16.0
Cc1ccc2c(Cl)c(C)c(N3CCCC3)nc2n1	1.9	3.4	0.6	-6.3	8.1	3.0
CCCc1nc2ccc(Cl)cn2c1Cc1ccsc1	.	.	.	.	44.2*	.
COc1cc(CCC(=O)Nc2ccc(Cl)c(C(F)(F)F)c2)cc(OC)c1OC	4.9	-6.1	2.6	-5.5	3.0	-11.9
Nc1nnc(-c2cc3c(ccc4ccccc43)oc2=O)s1	-0.7	85.9*	.	.	.	-9.9
Cc1n[nH]c(=S)n(NC(=O)/C=C/C(=O)Nn2c(=S)[nH]nc(C)c2=O)c1=O	86.4*	92.4*	.	.	9.6	2.2
CCOc1ccc(S(=O)(=O)N(C)c2ccc(OCC(=O)Nc3nc4ccccc4s3)cc2)cc1	-12.9	2.9	11.1	-1.7	5.6	-2.3
COc1ccc(N=C2S/C(=C\c3ccc(OC(C)C(=O)O)c(OC)c3)C(=O)N2CCc2c[nH]c3ccccc23)cc1 (stereo not given)	39.5*	?	.	.	-6.9	-0.8

Assay outcomes: PubChem, several laboratories
